Results taken from ChEMBL document CHEMBL1145212, “Fluorinated diaryl sulfides as serotonin transporter ligands: synthesis, structure-activity relationship study, and in vivo evaluation of fluorine-18-labeled compounds as PET imaging agents” (J Med Chem, 2005).

Legend:
[1] = target: Sodium-dependent noradrenaline transporter (Homo sapiens, UniProt P23975); assay: In vitro displacement of [3H]nisoxetine from human norepinephrine transporter expressed in HEK293 cells; format: cell-based
How it was run: (§1)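 Competitive binding using cloned human transporters expressed in HEK-293 cells. NET was labelled with [³H]nisoxetine and DAT with [³H]GBR12935, following a previously published procedure.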

[2] = target: Sodium-dependent dopamine transporter (Homo sapiens, UniProt Q01959); assay: In vitro displacement of [3H]GBR-12935 from human dopamine transporter expressed in HEK293 cells; format: cell-based; how it was run: as §1
Sodium-dependent dopamine transporter, sequence (Q01959 whole entry): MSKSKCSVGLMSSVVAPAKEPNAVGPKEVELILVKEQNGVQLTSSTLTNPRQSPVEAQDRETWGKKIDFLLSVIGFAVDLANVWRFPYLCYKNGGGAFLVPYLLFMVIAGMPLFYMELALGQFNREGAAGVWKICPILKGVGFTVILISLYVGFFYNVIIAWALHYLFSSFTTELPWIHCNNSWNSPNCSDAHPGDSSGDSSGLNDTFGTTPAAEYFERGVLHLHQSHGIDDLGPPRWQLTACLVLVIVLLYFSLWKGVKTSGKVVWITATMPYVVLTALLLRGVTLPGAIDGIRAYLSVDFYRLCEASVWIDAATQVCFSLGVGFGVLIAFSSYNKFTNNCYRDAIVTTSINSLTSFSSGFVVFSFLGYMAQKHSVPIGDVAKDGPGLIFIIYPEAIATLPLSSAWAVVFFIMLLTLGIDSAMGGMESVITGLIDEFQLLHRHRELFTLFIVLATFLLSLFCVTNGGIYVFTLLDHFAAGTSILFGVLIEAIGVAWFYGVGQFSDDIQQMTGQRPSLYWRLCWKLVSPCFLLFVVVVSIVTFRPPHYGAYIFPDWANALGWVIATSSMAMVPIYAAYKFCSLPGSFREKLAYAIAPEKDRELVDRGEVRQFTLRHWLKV

Sodium-dependent noradrenaline transporter, sequence (P23975 whole entry): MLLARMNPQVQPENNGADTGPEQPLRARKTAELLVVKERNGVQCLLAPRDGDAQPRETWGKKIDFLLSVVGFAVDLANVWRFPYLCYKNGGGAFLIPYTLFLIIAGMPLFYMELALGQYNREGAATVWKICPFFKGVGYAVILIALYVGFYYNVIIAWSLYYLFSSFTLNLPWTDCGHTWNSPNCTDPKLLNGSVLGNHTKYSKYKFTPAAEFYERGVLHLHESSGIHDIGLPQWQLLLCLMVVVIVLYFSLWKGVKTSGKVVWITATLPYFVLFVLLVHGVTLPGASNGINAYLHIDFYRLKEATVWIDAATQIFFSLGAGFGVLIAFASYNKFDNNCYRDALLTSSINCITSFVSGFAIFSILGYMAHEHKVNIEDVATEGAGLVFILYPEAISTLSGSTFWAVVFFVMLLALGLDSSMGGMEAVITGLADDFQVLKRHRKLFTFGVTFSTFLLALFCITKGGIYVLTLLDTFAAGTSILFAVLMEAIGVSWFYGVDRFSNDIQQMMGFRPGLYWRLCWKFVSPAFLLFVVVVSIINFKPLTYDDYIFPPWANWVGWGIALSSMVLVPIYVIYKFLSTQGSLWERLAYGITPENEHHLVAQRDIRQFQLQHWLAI

Ki [1]: > 10 µM
Ki [2]: 3.55 µM
SMILES: CCCNCc1ccccc1Sc1ccc(C)cc1N
